Measured values published in ChEMBL document CHEMBL4406907, “Exploration of zinc-binding groups for the design of inhibitors for the oxytocinase subfamily of M1 aminopeptidases” (Bioorg Med Chem, 2019).

Columns and labels:
[1] = target: T1, Endoplasmic reticulum aminopeptidase 1 (Homo sapiens, UniProt Q9NZ08); assay: Inhibition of human recombinant ERAP1 expressed in baculovirus infected Sf9 cells using omniMMP fluorogenic substrate incubated for 5 to 10 mins by fluorescence spectrophotometry analysis
[2] = target: T2, Endoplasmic reticulum aminopeptidase 2 (Homo sapiens, UniProt Q6P179); assay: Inhibition of human recombinant ERAP2 expressed in baculovirus infected Sf9 cells using omniMMP fluorogenic substrate incubated for 5 to 10 mins by fluorescence spectrophotometry analysis
[3] = target: T1, Endoplasmic reticulum aminopeptidase 1; assay: Competitive inhibition of human recombinant ERAP1 expressed in baculovirus infected sf9 cells using L-AMC as substrate incubated for 5 to 10 mins by Michaelis-Menten analysis
Procedure, shortened: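 ERAP1 (recombinant, as described previously) at 10 nM with L-AMC as substrate. Michaelis-Menten analysis as previously described. Ki for competitive inhibition derived using a KM for L-AMC of 546 μM.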

[4] = target: T2, Endoplasmic reticulum aminopeptidase 2; assay: Competitive inhibition of human recombinant ERAP2 expressed in baculovirus infected sf9 cells using R-AMC as substrate incubated for 5 to 10 mins by Michaelis-Menten analysis
[5] = system: Insulin-regulated aminopeptidase (Homo sapiens); assay: Inhibition of human recombinant IRAP expressed in baculovirus infected Sf9 cells using omniMMP fluorogenic substrate incubated for 5 to 10 mins by fluorescence spectrophotometry analysis

T1 sequence (Q9NZ08 whole entry): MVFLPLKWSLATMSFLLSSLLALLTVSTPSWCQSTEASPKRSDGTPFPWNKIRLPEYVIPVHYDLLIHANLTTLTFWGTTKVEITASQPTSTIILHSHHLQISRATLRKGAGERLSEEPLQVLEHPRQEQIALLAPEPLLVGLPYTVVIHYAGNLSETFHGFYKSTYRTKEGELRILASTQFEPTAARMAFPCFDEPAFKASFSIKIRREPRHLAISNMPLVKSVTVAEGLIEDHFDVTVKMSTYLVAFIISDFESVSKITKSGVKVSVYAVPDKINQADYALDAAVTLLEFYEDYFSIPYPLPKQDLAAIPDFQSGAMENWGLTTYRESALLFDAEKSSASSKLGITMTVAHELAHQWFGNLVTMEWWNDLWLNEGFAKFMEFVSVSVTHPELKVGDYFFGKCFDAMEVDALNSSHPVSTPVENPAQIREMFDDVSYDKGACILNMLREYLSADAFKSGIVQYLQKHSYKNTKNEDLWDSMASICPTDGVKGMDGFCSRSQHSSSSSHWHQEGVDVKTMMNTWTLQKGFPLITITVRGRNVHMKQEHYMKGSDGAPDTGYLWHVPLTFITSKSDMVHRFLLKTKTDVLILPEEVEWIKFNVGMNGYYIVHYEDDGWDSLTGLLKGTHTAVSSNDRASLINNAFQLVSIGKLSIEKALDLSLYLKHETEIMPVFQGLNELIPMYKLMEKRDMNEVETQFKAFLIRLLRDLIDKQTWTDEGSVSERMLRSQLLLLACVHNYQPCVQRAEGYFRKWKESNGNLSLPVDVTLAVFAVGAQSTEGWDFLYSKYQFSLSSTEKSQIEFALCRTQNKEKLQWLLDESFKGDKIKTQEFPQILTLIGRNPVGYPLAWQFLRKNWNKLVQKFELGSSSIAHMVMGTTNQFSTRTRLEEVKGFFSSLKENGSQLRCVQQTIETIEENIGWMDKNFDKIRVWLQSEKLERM
T2 sequence (Q6P179 whole entry): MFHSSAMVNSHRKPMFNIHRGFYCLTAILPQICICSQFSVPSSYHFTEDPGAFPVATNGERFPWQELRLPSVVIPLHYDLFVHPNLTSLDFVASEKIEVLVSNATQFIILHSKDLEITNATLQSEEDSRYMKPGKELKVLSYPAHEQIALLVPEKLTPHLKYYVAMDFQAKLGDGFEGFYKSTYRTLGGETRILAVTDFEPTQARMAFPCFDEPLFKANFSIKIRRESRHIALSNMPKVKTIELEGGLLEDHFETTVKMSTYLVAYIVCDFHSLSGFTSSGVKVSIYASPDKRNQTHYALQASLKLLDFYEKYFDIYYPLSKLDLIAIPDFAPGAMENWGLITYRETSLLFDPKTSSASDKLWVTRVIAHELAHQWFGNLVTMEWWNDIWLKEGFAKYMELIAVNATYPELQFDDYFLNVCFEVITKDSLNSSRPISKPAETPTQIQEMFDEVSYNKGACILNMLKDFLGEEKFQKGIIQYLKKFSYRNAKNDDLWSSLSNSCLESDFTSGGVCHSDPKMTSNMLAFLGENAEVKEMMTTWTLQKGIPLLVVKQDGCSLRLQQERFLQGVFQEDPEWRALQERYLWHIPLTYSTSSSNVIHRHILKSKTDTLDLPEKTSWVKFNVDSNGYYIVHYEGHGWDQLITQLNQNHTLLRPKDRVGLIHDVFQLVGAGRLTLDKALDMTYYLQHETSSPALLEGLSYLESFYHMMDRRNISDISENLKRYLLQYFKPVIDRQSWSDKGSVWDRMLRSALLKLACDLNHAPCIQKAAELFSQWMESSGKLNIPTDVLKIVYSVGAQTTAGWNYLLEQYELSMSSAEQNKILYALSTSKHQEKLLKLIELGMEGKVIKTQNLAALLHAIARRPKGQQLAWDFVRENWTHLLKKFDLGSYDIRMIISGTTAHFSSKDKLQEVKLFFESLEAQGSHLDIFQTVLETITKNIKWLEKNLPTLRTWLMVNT

IC50 [1] [µM] | IC50 [2] [µM] | Ki [3] [µM] | Ki [4] [µM] | inhibition [5] | Compound
25.6 | 31.9 | 23.4 | 17.4 | – | COc1cccn(CC(=O)NCCc2ccc(-c3ccccc3)cc2)c1=S
> 100 | > 10 | – | – | – | CCCC[C@H](N)C(=O)Nc1cccc(C(=O)N[C@@H](Cc2c[nH]c3ccccc23)C(=O)OCc2ccccc2)c1
> 100 | 8.8 | – | 4.8 | – | CCCC[C@H](N)C(=O)Nc1ccc(C(=O)N[C@@H](Cc2c[nH]c3ccccc23)C(=O)OCc2ccccc2)cc1
– | 31.3 | – | 17.7 | – | O=C(Cn1cccc(O)c1=O)NCCc1c[nH]c2ccccc12
20.2 | 10.3 | 18.5 | 0.7 | – | O=C(Cn1cccc(O)c1=O)N[C@@H](Cc1c[nH]c2ccccc12)C(=O)OCc1ccccc1
> 10 | > 10 | – | – | – | CCCC[C@H](N)C(=O)Nc1cc(C(=O)N[C@@H](Cc2c[nH]c3ccccc23)C(=O)OCc2ccccc2)ccn1
48.5 | 8.9 | 44 | 4.9 | – | CC(C)[C@H](NC(=O)Cn1cccc(O)c1=O)C(=O)OCc1ccccc1
11.9 | > 10 | 4.7 | – | – | N[C@@H](CCc1ccccc1)C(=O)NNc1ccc(C(=O)N[C@@H](Cc2c[nH]c3ccccc23)C(=O)OCc2ccccc2)cc1
> 10 | 7.9 | – | 4.3 | – | CCCC[C@H](N)C(=O)NNc1cccc(C(=O)N[C@@H](Cc2c[nH]c3ccccc23)C(=O)OCc2ccccc2)c1
11.9 | 2.2 | 10.9 | 1.2 | Dose-dependent effect | CCCC[C@H](N)C(=O)NNc1ccc(C(=O)N[C@@H](Cc2c[nH]c3ccccc23)C(=O)OCc2ccccc2)cc1
19.1 | 50.3 | 17.5 | 27.4 | – | O=C(Cn1cccc(O)c1=O)NCCc1ccc(-c2ccccc2)cc1
